# From ChEMBL document CHEMBL1137710, “Synthesis and in vitro antitumor activity of new quinoxaline derivatives” (2009)
# Experiments:
# Format in all cases: functional
# NCI-H460 = assay: Anticancer activity against human NCI-H460 cells assessed as cell growth at 100 uM after 48 hrs by sulforhodamine B assay; details: NCI-H460, 48 h, read-out: Activity
# MCF7 = assay: Anticancer activity against human MCF7 cells assessed as cell growth at 100 uM after 48 hrs by sulforhodamine B assay; details: MCF7, 48 h, read-out: Activity
# K562 = assay: Growth inhibition of human K562 cells after 48 hrs by sulforhodamine B assay; details: K562, 48 h
# Procedure, shortened: (§1)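 NCI 60-human-tumor-cell-line panel, with compounds tested over a 5-log dose range. Values are taken from dose-response curves as log10 molar concentrations: GI50 is 50% net growth inhibition, TGI is total growth inhibition, and LC50 is 50% net cell death.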
# A549 = assay: Growth inhibition of human A549 cells after 48 hrs by sulforhodamine B assay; details: A549, 48 h; procedure, shortened: as §1
# NCI-H322M = assay: Growth inhibition of human NCI-H322M cells after 48 hrs by sulforhodamine B assay; procedure, shortened: as §1
# NCI-H522 = assay: Growth inhibition of human NCI-H522 cells after 48 hrs by sulforhodamine B assay; details: NCI-H522, 48 h; procedure, shortened: as §1
# COLO 205 = assay: Growth inhibition of human COLO205 cells after 48 hrs by sulforhodamine B assay; details: COLO 205, 48 h; procedure, shortened: as §1
# HCT-116 = assay: Growth inhibition of human HCT116 cells after 48 hrs by sulforhodamine B assay; details: HCT-116, 48 h; procedure, shortened: as §1
# SW-620 = assay: Growth inhibition of human SW620 cells after 48 hrs by sulforhodamine B assay; details: SW-620, 48 h
# Procedure, shortened: (§2)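 Run in the NCI 60-human-tumour-cell-line panel, tested over a 5-log dose range. Dose–response curves gave three values per cell line, each as a log10 molar concentration: GI50 (50% inhibition of net cell growth), TGI (total inhibition of net growth) and LC50 (50% net cell death). The mean graph midpoint is the arithmetic mean over all lines, with insensitive lines entered at the highest concentration tested.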
# SF-268 = assay: Growth inhibition of human SF268 cells after 48 hrs by sulforhodamine B assay; details: SF-268, 48 h; procedure, shortened: as §1
# SF-295 = assay: Growth inhibition of human SF295 cells after 48 hrs by sulforhodamine B assay; details: SF-295, 48 h; procedure, shortened: as §1
# U-251 = assay: Growth inhibition of human U251 cells after 48 hrs by sulforhodamine B assay; details: U-251, 48 h; procedure, shortened: as §2
# LOX IMVI = assay: Growth inhibition of human LOXIMVI cells after 48 hrs by sulforhodamine B assay; procedure, shortened: as §1
# M14 = assay: Growth inhibition of human M14 cells after 48 hrs by sulforhodamine B assay; details: M14, 48 h; procedure, shortened: as §1
# SK-MEL-28 = assay: Growth inhibition of human SK-MEL-28 cells after 48 hrs by sulforhodamine B assay; details: SK-MEL-28, 48 h; procedure, shortened: as §1
# SK-MEL-5 = assay: Growth inhibition of human SK-MEL-5 cells after 48 hrs by sulforhodamine B assay; details: SK-MEL-5, 48 h; procedure, shortened: as §1
# IGROV-1 = assay: Growth inhibition of human IGROV1 cells after 48 hrs by sulforhodamine B assay; details: IGROV-1, 48 h; procedure, shortened: as §1
# OVCAR-4 = assay: Growth inhibition of human OVCAR4 cells after 48 hrs by sulforhodamine B assay; details: OVCAR-4, 48 h; procedure, shortened: as §1
# OVCAR-5 = assay: Growth inhibition of human OVCAR5 cells after 48 hrs by sulforhodamine B assay; details: OVCAR-5, 48 h; procedure, shortened: as §1
# OVCAR-8 = assay: Growth inhibition of human OVCAR8 cells after 48 hrs by sulforhodamine B assay; details: OVCAR-8, 48 h; procedure, shortened: as §1
# 786-0 = assay: Growth inhibition of human 786-0 cells after 48 hrs by sulforhodamine B assay; details: 786-0, 48 h; procedure, shortened: as §1
# CAKI-1 = assay: Growth inhibition of human Caki1 cells after 48 hrs by sulforhodamine B assay; details: CAKI-1, 48 h; procedure, shortened: as §1
# RXF 393 = assay: Growth inhibition of human RXF393 cells after 48 hrs by sulforhodamine B assay; details: RXF 393, 48 h; procedure, shortened: as §1
# TK-10 = assay: Growth inhibition of human TK10 cells after 48 hrs by sulforhodamine B assay; details: TK-10, 48 h; procedure, shortened: as §2
# PC-3 = assay: Growth inhibition of human PC3 cells after 48 hrs by sulforhodamine B assay; details: PC-3, 48 h; procedure, shortened: as §1
# DU-145 = assay: Growth inhibition of human DU145 cells after 48 hrs by sulforhodamine B assay; details: DU-145, 48 h; procedure, shortened: as §1
# NCI/ADR-RES = assay: Growth inhibition of human NCI/ADR-RES cells after 48 hrs by sulforhodamine B assay; procedure, shortened: as §1
# MDA-MB-231 = assay: Growth inhibition of human MDA-MB-231 cells after 48 hrs by sulforhodamine B assay; details: MDA-MB-231, 48 h; procedure, shortened: as §1
# [1] = Growth inhibition of human Hs 578T cells after 48 hrs by sulforhodamine B assay; procedure, shortened: as §1
# MDA-MB-435 = assay: Growth inhibition of human MDA-MB-435 cells after 48 hrs by sulforhodamine B assay; details: MDA-MB-435, 48 h; procedure, shortened: as §1
# [2] = read-out: pLC50 (the source's name) (converted)
smiles,measurement,setting,value
COc1ccc(CNc2nc3cc(N)cc(N)c3nc2-c2ccccc2)cc1,growth at 100 µM,NCI-H460,0%
same,growth at 100 µM,MCF7,0%
same,GI50,K562,25.1 µM
same,LC50,K562,> 100 µM
same,TGI,K562; read-out: pTGI (converted),97.7 µM
same,GI50,A549,21.4 µM
same,LC50,A549,> 100 µM
same,TGI,A549; read-out: pTGI (converted),60.3 µM
same,GI50,NCI-H322M,22.9 µM
same,LC50,NCI-H322M,> 100 µM
same,TGI,NCI-H322M; read-out: pTGI (converted),52.5 µM
same,GI50,NCI-H522,10 µM
same,LC50,NCI-H522,47.9 µM
same,TGI,NCI-H522; read-out: pTGI (converted),21.9 µM
same,GI50,COLO 205,15.5 µM
same,LC50 (50% net cell kill),COLO 205,74.1 µM
same,TGI,COLO 205; read-out: pTGI (converted),33.9 µM
same,GI50,HCT-116,14.5 µM
same,LC50 (concentration causing 50% net cell death),HCT-116,52.5 µM
same,TGI,HCT-116; read-out: pTGI (converted),27.5 µM
same,GI50,SW-620,12.9 µM
same,CC50,SW-620; [2],70.8 µM
same,TGI,SW-620; read-out: pTGI (converted),30.2 µM
same,GI50,SF-268,9.77 µM
same,LC50,SF-268,49 µM
same,TGI,SF-268; read-out: pTGI (converted),21.9 µM
same,GI50,SF-295,17.8 µM
same,LC50 (50% net cell kill),SF-295,58.9 µM
same,TGI,SF-295; read-out: pTGI (converted),32.4 µM
same,GI50,U-251,13.5 µM
same,LC50 (50% net cell kill),U-251,51.3 µM
same,TGI,U-251; read-out: pTGI (converted),26.3 µM
same,GI50,LOX IMVI,13.5 µM
same,LC50,LOX IMVI,55 µM
same,TGI,LOX IMVI; read-out: pTGI (converted),27.5 µM
same,GI50,M14,18.2 µM
same,CC50,M14; [2],57.5 µM
same,TGI,M14; read-out: pTGI (converted),32.4 µM
same,GI50,SK-MEL-28,17.4 µM
same,CC50,SK-MEL-28; [2],60.3 µM
same,TGI,SK-MEL-28; read-out: pTGI (converted),32.4 µM
same,GI50,SK-MEL-5,17.8 µM
same,CC50,SK-MEL-5; [2],56.2 µM
same,TGI,SK-MEL-5; read-out: pTGI (converted),31.6 µM
same,GI50,IGROV-1,12.9 µM
same,CC50,IGROV-1; [2],56.2 µM
same,TGI,IGROV-1; read-out: pTGI (converted),26.9 µM
same,GI50,OVCAR-4,8.13 µM
same,CC50,OVCAR-4; [2],47.9 µM
same,TGI,OVCAR-4; read-out: pTGI (converted),21.4 µM
same,GI50,OVCAR-5,20.9 µM
same,CC50,OVCAR-5; [2],> 100 µM
same,TGI,OVCAR-5; read-out: pTGI (converted),45.7 µM
same,GI50,OVCAR-8,14.8 µM
same,CC50,OVCAR-8; [2],> 100 µM
same,TGI,OVCAR-8; read-out: pTGI (converted),39.8 µM
same,GI50,786-0,15.1 µM
same,CC50,786-0; [2],> 100 µM
same,TGI,786-0; read-out: pTGI (converted),41.7 µM
same,GI50,CAKI-1,16.2 µM
same,CC50,CAKI-1; [2],79.4 µM
same,TGI,CAKI-1; read-out: pTGI (converted),36.3 µM
same,GI50,RXF 393,5.37 µM
same,CC50,RXF 393; [2],44.7 µM
same,TGI,RXF 393; read-out: pTGI (converted),18.2 µM
same,GI50,TK-10,28.2 µM
same,CC50,TK-10; [2],> 100 µM
same,TGI,TK-10; read-out: pTGI (converted),57.5 µM
same,GI50,PC-3,10.2 µM
same,CC50,PC-3; [2],72.4 µM
same,TGI,PC-3; read-out: pTGI (converted),27.5 µM
same,GI50,DU-145,21.9 µM
same,CC50,DU-145; [2],> 100 µM
same,TGI,DU-145; read-out: pTGI (converted),57.5 µM
same,GI50,NCI/ADR-RES,22.9 µM
same,CC50,NCI/ADR-RES; [2],> 100 µM
same,TGI,NCI/ADR-RES; read-out: pTGI (converted),83.2 µM
same,GI50,MDA-MB-231,2.88 µM
same,CC50,MDA-MB-231; [2],64.6 µM
same,TGI,MDA-MB-231; read-out: pTGI (converted),13.8 µM
same,GI50,[1],26.9 µM
same,CC50,[1]; [2],> 100 µM
same,TGI,[1]; read-out: pTGI (converted),> 100 µM
same,GI50,MDA-MB-435,10 µM
same,CC50,MDA-MB-435; [2],46.8 µM
same,TGI,MDA-MB-435; read-out: pTGI (converted),21.9 µM
